Test results: ChEMBL document CHEMBL1140862, “Berberine analogues as a novel class of the low-density-lipoprotein receptor up-regulators: synthesis, structure-activity relationships, and cholesterol-lowering efficacy” (J Med Chem, 2009)
Values belong to the compound of their own block, whether it stands above or below them. Activity calls are given as the source filed them. No cut-off for these calls is given here.

Assays:
HepG2 [1] = assay: Induction of LDLR mRNA expression in human HepG2 cells after 12 hrs by RT-PCR assay relative to untreated control; type: functional
Procedure, shortened: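 HepG2 cells kept in RPMI-1640 with 10% FBS, moved 24 h before dosing to 10% LPDS, then at ~80% confluence to RPMI-1640 with 0.5% LPDS plus compound (5.0 µg/mL in table; concentrations as indicated in figure), 12 h, 37 °C. Total RNA reverse-transcribed, TaqMan real-time PCR, comparative CT method with GAPDH reference; fold of untreated cells (=1); mean of three experiments.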

Rattus norvegicus [2] = assay: Reduction of blood low density lipoprotein cholesterol level in hyperlipidemic Sprague-Dawley rat at 100 mg/kg, po daily twice for 30 days relative to control; type: functional; parameters: scale not given: the % may be the effect or the level left
Procedure, shortened: (§1)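 Male Sprague-Dawley rats on HFHC diet 8 weeks, then saline suspension by gavage at 100 (mg/kg)/day, twice daily, 30 days (n = 8; untreated HFHC n = 6; normal-diet controls). Fasted tail-snip blood at end point; total cholesterol and LDL-c by commercial kits; percent reduction versus untreated HFHC control; mean ± SEM.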

Mus musculus [3] = assay: Reduction of blood low density lipoprotein cholesterol level in hyperlipidemic C57BL/6J mouse at 100 mg/kg, po daily twice for 21 days relative to control; type: functional; parameters: scale not given: the % may be the effect or the level left
Procedure, shortened: (§2)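 Male C57BL/6J mice fed HFHC diet 8 weeks, then gavaged twice daily (0.2 mL saline suspension) at 100 (mg/kg)/day for 21 days (n = 8; untreated n = 6). Fasted tail-snip blood; total cholesterol and LDL-c by commercial kits relative to untreated control.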

Rattus norvegicus [4] = assay: Reduction of blood low density lipoprotein cholesterol level in hyperlipidemic Sprague-Dawley rat at 100 mg/kg, po daily twice; type: functional, organism-based; parameters: dose 100 mg/kg; details: TDE = time-dependent effect
Bel-7402 = assay: Induction of LDLR […] in human Bel7402 cells after 12 hrs by RT-PCR assay relative to control; type: functional, cell-based
Rattus norvegicus [5] = assay: Induction of HMG-CoA reductase mRNA expression in hyperlipidemic Sprague-Dawley rat liver at 100 mg/kg, po daily twice for 30 days by RT-PCR; type: functional, organism-based; parameters: dose 100 mg/kg
Procedure, shortened: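 Male Sprague-Dawley rats (180 ± 10 g) fed HFHC diet (2% cholesterol, 10% yolk powder, 15% lard, 0.2% sodium cholate) 8 weeks, then gavaged with compound suspended in saline, 100 (mg/kg)/day, twice daily, 30 days (n = 8; untreated n = 6). Liver RNA, TaqMan real-time RT-PCR, comparative CT with GAPDH; fold of untreated HFHC control.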

Mus musculus [6] = assay: Reduction of blood cholesterol level in hyperlipidemic C57BL/6J mouse at 100 mg/kg, po daily twice for 21 days relative to control; type: functional; parameters: scale not given: the % may be the effect or the level left; procedure, shortened: as §2
[7] = Elimination half life in po dosed human; type: ADME, organism-based; details: in vivo, read-out: beta t1/2 (converted)
HepG2 [8] = assay: Induction of LDLR protein expression in human HepG2 cells at 10 ug/mL after 12 hrs by flow cytometry; type: functional, cell-based
Procedure, shortened: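 HepG2 cells in LPDS medium treated 12 h with 10 µg/mL compound, detached, fixed in 2% paraformaldehyde at 4 °C overnight, blocked, stained on ice 1 h with rabbit polyclonal anti-LDLR (1:25), then FITC goat anti-rabbit IgG (1:50) 30 min; normal rabbit IgG background control; cell-surface fluorescence by flow cytometry.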

Rattus norvegicus [9] = assay: Reduction of blood cholesterol level in hyperlipidemic Sprague-Dawley rat at 100 mg/kg, po daily twice for 30 days relative to control; type: functional; parameters: scale not given: the % may be the effect or the level left; procedure, shortened: as §1
Rattus norvegicus [10] = assay: Reduction of blood cholesterol level in hyperlipidemic Sprague-Dawley rat at 100 mg/kg, po daily twice; type: functional, organism-based; parameters: dose 100 mg/kg; details: TDE = time-dependent effect

Compound: COc1ccc2c(c1OC)C[N+]1(CCO)CCc3cc4c(cc3C1C2)OCO4.[Br-] (stereo unspecified)
fold change (FC) (HepG2 [1]): 1.2

Compound: CCc1c2[n+](cc3c(OC)c(OC)ccc13)CCc1cc3c(cc1-2)OCO3.[Cl-]
fold change (FC) (HepG2 [1]): 1.04

Compound: COc1ccc2c(C)c3[n+](cc2c1OC)CCc1cc2c(cc1-3)OCO2.[Cl-]
fold change (FC) (HepG2 [1]): 1.1

Compound: CCC[N+]12CCc3cc4c(cc3C1Cc1cc(OC)c(OC)cc1C2)OCO4.[I-] (stereo unspecified)
fold change (FC) (HepG2 [1]): 0.9

Compound: COc1cc2c(cc1O)-c1cc3ccc(OC)c(OC)c3c[n+]1CC2.[I-] [COLUMBAMINE IODIDE]
fold change (FC) (HepG2 [1]): 1

Compound: COc1cc2c(cc1OC)C[N+]1(Cc3ccccc3)CCc3cc4c(cc3C1C2)OCO4.[Br-] (stereo unspecified)
fold change (FC) (HepG2 [1]): 0.9

Compound: CCC[N+]12CCc3cc4c(cc3C1Cc1ccc(OC)c(OC)c1C2)OCO4.[I-] (stereo unspecified)
fold change (FC) (HepG2 [1]): 1.2

Compound: COc1cc2c(cc1OC)CN1CCc3cc4c(cc3C1C2)OCO4 (stereo unspecified)
fold change (FC) (HepG2 [1]): 1.3

Compound: CCCCCCc1c2[n+](cc3cc(OC)c(OC)cc13)CCc1cc3c(cc1-2)OCO3.[Cl-]
fold change (FC) (HepG2 [1]): 1.1

Compound: CCCCc1c2[n+](cc3c(OC)c(OC)ccc13)CCc1cc3c(cc1-2)OCO3.[Cl-]
fold change (FC) (HepG2 [1]): 0.9

Compound: COc1ccc2cc3[n+](cc2c1OC)CCc1cc(OCc2ccccc2)c(OCc2ccccc2)cc1-3.[Br-]
fold change (FC) (HepG2 [1]): 1

half-life [7]: 2.94 h
Compound: COc1ccc2cc3[n+](cc2c1OC)CCc1cc2c(cc1-3)OCO2.[Cl-] [BERBERINE CHLORIDE]
Activity (Rattus norvegicus [2]): 31.6% | Activity (Mus musculus [3]): 23.9% | Activity (Rattus norvegicus [4]): tde | fold change (FC) (HepG2 [1]): 2.2 | Activity (Bel-7402): Active | Activity (Rattus norvegicus [5]): inactive | Activity (Mus musculus [6]): 16.7% | Activity (HepG2 [8]): Active | Activity (Rattus norvegicus [9]): 27.4% | Activity (Rattus norvegicus [10]): tde

Compound: CCOC(=O)C[N+]12CCc3cc4c(cc3C1Cc1ccc(OC)c(OC)c1C2)OCO4.[Br-] (stereo unspecified)
fold change (FC) (HepG2 [1]): 0.8

Compound: COc1cc2c(cc1OC)C[N+]1(C)CCc3cc4c(cc3C1C2)OCO4.[I-] (stereo unspecified)
fold change (FC) (HepG2 [1]): 0.9

Compound: COc1ccc2c(c1OC)C[N+]1(C)CCc3cc4c(cc3C1C2)OCO4.[I-] (stereo unspecified)
fold change (FC) (HepG2 [1]): 1.1

Compound: COc1ccc2c(c1OC)C[N+]1(Cc3ccccc3)CCc3cc4c(cc3C1C2)OCO4.[Br-] (stereo unspecified)
fold change (FC) (HepG2 [1]): 1.1
